MCC and IC50 data for four compounds are collected here from ChEMBL document CHEMBL1155599, “Ancistrolikokines A-C: new 5,8'-coupled naphthylisoquinoline alkaloids from Ancistrocladus likoko” (J Nat Prod, 2000).

The nature of data set [1]: Cytotoxicity against rat L6 cells after 72 hrs. The format is cell-based. The note with it: read-out: MIC.
The test system of data set [2] is Plasmodium falciparum. Nature of the data set: Antimalarial activity after 48 hrs against Plasmodium falciparum K1 infected human erythrocytes by [3H]hypoxanthine uptake. The data set is classed as functional, organism-based. The method, boiled down:
(§1)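 Modified [3H]hypoxanthine incorporation assay; infected human red blood cells exposed to serial drug dilutions for 48 h at 37 °C under reduced O2/elevated CO2, then [3H]hypoxanthine added and incubated a further 24 h; harvested on glass fiber filters, scintillation counted. IC50 from sigmoidal inhibition curve; duplicates, repeated at least once. NF54 is drug-sensitive, K1 is chloroquine/pyrimethamine-resistant.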

Data set [3] concerns Plasmodium falciparum. The data set can be described thus: Antimalarial activity after 48 hrs against Plasmodium falciparum NF54 infected human erythrocytes by [3H]hypoxanthine uptake. The data set is classed as functional, organism-based. The method, boiled down: as §1

A word on the IC50: it is the concentration that inhibits the measured activity by half. Low values mean greater potency in that assay, high ones weaker potency in that assay.

≈ marks a conversion by molar mass, not a printed value.

Consider `COc1cc(O)c(-c2ccc(OC)c3c(O)cc(C)cc23)c2c1[C@H](C)N[C@H](C)C2` [ANCISTROLIKOKINE B], for which the MCC at 72 h in data set [1] was found to be 30 µg/mL. For the same compound, the IC50 in data set [2] amounted to 0.208 µg/mL (≈ 0.529 µM); in data set [3], 0.538 µg/mL (≈ 1.37 µM).

For `COc1cc(C)cc2c(-c3c(O)cc(O)c4c3C[C@@H](C)N[C@@H]4C)ccc(O)c12` [KORUPENSAMINE A], the MCC at 72 h in data set [1] came out at 100 µg/mL. Moreover, the IC50 amounted to 0.072 µg/mL (≈ 0.19 µM) in data set [2] and 0.024 µg/mL (≈ 0.0632 µM) in data set [3].

`COc1cc(O)c(-c2ccc(OC)c3c(O)cc(C)cc23)c2c1[C@@H](C)N(C)[C@H](C)C2` [ANCISTROLIKOKINE C]: the results for the IC50 in data set [2] and in data set [3] were 0.924 µg/mL (≈ 2.27 µM) and 6.23 µg/mL (≈ 15.3 µM), respectively.

`COc1cc(O)c2c(c1-c1ccc(O)c3c(OC)cc(C)cc13)C[C@@H](C)N(C)[C@@H]2C` [ANCISTROLIKOKINE A]: the MCC at 72 h in data set [1] amounted to 90 µg/mL. Further, the values for the IC50 in data set [2] and in data set [3] were 0.14 µg/mL (≈ 0.344 µM) and 0.191 µg/mL (≈ 0.469 µM), respectively.
